Converted amounts (≈) assume the structure as drawn.
Assays:
[1] = Inhibition of bocillin FL binding to Escherichia coli MC4100 penicillin-binding protein 4
Procedure, shortened: (§1)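 Isolated E. coli MC4100 PBPs were competed with 10 drug concentrations from 0.016 μg/ml to 8 μg/ml, then labeled with Bocillin FL. Fluorescent PBP bands were imaged. IC50 is the concentration giving 50% inhibition of Bocillin FL binding to each PBP relative to a no-drug control.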

[2] = biological target: T1, Cell shape peptidoglycan synthetase penicillin-binding protein 2 (Escherichia coli, UniProt Q2TL65); assay: Inhibition of bocillin FL binding to Escherichia coli MC4100 penicillin-binding protein 2
T1 sequence (Q2TL65 whole entry): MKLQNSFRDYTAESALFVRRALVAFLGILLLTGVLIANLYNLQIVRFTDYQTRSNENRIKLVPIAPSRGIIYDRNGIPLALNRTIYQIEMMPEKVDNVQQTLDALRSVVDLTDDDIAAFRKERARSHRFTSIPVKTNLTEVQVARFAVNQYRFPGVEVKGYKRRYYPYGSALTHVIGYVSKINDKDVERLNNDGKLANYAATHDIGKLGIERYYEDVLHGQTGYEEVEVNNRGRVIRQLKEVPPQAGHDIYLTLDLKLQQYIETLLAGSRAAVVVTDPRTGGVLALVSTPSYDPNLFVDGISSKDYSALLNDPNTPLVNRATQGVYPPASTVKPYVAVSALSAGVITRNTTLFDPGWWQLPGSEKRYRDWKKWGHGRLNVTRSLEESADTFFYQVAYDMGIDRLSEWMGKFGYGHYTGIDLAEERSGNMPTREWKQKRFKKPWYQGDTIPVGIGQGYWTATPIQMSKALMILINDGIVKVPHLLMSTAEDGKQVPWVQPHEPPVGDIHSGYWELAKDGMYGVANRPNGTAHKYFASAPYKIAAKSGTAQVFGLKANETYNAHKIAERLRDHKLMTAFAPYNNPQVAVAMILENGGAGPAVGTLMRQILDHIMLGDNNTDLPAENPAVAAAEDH
Procedure, shortened: (§2)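 Isolated E. coli MC4100 PBPs; competition with drug at 10 concentrations, 0.016 μg/ml to 8 μg/ml, then Bocillin FL labeling. Gel bands visualized by imaging. IC50 is the concentration giving 50% inhibition of Bocillin FL binding relative to a no-drug control.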

[3] = Inhibition of bocillin FL binding to Pseudomonas aeruginosa PAO1 penicillin-binding protein 4
Procedure, shortened: (§3)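 P. aeruginosa PAO1 PBPs were isolated and competed with 10 drug concentrations from 0.06 μg/ml to 32 μg/ml before Bocillin FL labeling. Bands were detected by fluorescence imaging. IC50 was taken as 50% inhibition of Bocillin FL binding versus the no-drug sample.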

[4] = biological target: T2, Penicillin-binding protein 2 (Pseudomonas aeruginosa, UniProt Q9X6V3); assay: Inhibition of bocillin FL binding to Pseudomonas aeruginosa PAO1 penicillin-binding protein 2
T2 sequence (Q9X6V3 whole entry): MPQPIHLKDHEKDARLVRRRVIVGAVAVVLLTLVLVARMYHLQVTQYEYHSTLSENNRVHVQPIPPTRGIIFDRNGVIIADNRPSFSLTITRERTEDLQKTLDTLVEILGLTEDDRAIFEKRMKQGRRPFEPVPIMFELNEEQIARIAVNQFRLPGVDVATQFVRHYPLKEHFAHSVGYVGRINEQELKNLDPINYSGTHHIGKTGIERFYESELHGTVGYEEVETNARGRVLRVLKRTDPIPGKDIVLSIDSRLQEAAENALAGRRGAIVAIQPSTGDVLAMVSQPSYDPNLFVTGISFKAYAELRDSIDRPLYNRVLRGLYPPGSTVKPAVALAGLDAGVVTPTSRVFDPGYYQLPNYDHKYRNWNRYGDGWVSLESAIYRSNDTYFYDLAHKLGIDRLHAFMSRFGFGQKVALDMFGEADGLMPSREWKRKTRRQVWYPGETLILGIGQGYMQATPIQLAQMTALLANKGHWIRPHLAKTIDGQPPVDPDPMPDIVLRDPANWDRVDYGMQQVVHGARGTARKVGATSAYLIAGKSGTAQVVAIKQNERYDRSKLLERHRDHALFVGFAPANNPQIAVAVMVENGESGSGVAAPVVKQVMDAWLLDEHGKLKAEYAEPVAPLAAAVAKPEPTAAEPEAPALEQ
Procedure, shortened: (§4)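 Isolated P. aeruginosa PAO1 PBPs; drug added at 10 concentrations, 0.06 μg/ml to 32 μg/ml, before Bocillin FL labeling. Labeled PBPs imaged. IC50 is the drug level cutting Bocillin FL binding by 50% versus a no-drug sample.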

[5] = Inhibition of bocillin FL binding to Escherichia coli MC4100 penicillin-binding protein 1b; procedure, shortened: as §1
[6] = Inhibition of bocillin FL binding to Pseudomonas aeruginosa PAO1 penicillin-binding protein 1a; procedure, shortened: as §3
[7] = Inhibition of bocillin FL binding to Pseudomonas aeruginosa PAO1 penicillin-binding protein 5/6; procedure, shortened: as §4
[8] = Inhibition of bocillin FL binding to Escherichia coli MC4100 penicillin-binding protein 3; procedure, shortened: as §1
[9] = Inhibition of bocillin FL binding to Escherichia coli MC4100 penicillin-binding protein 5; procedure, shortened: as §1
[10] = Inhibition of bocillin FL binding to Escherichia coli MC4100 penicillin-binding protein 1a; procedure, shortened: as §2
[11] = biological target: Penicillin-binding protein 3 (Pseudomonas aeruginosa, UniProt Q51504); assay: Inhibition of bocillin FL binding to Pseudomonas aeruginosa PAO1 penicillin-binding protein 3; procedure, shortened: as §4
[12] = Inhibition of bocillin FL binding to Escherichia coli MC4100 penicillin-binding protein 6; procedure, shortened: as §1
[13] = biological target: T3, Penicillin-binding protein 1B (Pseudomonas aeruginosa, UniProt Q9X6W0); assay: Inhibition of bocillin FL binding to Pseudomonas aeruginosa PAO1 penicillin-binding protein 1b; procedure, shortened: as §4
T3 sequence (Q9X6W0 whole entry): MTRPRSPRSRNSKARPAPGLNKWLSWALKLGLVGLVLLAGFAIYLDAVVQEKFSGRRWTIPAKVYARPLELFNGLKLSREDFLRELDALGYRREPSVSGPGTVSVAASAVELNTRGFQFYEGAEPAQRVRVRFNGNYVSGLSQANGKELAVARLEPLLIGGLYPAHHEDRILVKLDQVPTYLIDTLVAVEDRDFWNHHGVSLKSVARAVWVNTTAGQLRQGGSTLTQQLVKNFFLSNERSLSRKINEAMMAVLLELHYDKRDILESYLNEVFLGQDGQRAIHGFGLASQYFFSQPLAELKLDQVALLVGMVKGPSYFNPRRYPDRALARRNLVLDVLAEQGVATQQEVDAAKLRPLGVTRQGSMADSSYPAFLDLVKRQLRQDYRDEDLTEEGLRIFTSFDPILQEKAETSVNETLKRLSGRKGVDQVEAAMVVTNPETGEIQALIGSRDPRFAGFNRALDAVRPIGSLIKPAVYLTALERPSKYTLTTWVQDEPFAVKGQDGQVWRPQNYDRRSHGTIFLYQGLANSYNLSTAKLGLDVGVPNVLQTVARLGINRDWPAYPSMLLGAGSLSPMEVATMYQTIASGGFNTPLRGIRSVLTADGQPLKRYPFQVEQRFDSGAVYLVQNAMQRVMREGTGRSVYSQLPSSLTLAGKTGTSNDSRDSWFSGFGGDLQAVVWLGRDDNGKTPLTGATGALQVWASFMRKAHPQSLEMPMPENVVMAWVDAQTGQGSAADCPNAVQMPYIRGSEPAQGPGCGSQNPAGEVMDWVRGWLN

Penicillin-binding protein 3, sequence (Q51504 whole entry): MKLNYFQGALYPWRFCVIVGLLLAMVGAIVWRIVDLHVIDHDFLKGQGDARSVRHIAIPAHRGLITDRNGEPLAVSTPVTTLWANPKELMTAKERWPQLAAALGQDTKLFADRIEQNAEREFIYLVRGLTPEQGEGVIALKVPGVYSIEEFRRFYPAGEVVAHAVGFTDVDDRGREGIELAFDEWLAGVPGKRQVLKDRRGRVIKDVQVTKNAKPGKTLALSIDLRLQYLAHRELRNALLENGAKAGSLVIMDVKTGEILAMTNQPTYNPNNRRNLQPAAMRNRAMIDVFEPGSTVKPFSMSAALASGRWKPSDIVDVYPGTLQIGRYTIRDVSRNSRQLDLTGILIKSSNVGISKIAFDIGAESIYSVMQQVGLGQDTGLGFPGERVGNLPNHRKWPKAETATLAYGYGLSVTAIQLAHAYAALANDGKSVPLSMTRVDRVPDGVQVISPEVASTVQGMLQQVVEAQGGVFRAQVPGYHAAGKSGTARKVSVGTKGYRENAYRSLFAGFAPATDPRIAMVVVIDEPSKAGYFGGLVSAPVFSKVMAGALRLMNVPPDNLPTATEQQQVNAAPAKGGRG

SMILES	IC50 [1]	IC50 [2]	IC50 [3]	IC50 [4]	IC50 [5]	IC50 [6]	IC50 [7]	IC50 [8]	IC50 [9]	IC50 [10]	IC50 [11]	IC50 [12]	IC50 [13]
CO/N=C(\C(=O)N[C@@H]1C(=O)N2C(C(=O)[O-])=C(C[N+]3(C)CCCC3)CS[C@H]12)c1csc(N)n1	> 4 µg/mL	1.25 µM	0.3 µg/mL (≈ 0.624 µM)	16.6 µM	3.7 µg/mL (≈ 7.7 µM)	0.1 µg/mL (≈ 0.208 µM)	> 32 µg/mL	0.1 µg/mL (≈ 0.208 µM)	> 4 µg/mL	2 µg/mL (≈ 4.16 µM)	0.208 µM	> 4 µg/mL	
C[C@H]1[C@H](NC(=O)/C(=N\OC(C)(C)C(=O)O)c2csc(N)n2)C(=O)N1S(=O)(=O)O (stereo in doubt) [AZTREONAM]	> 8 µg/mL	> 18.4 µM	16 µg/mL (≈ 36.7 µM)	36.7 µM	> 8 µg/mL	2 µg/mL (≈ 4.59 µM)	> 16 µg/mL	0.03 µg/mL (≈ 0.0689 µM)	> 8 µg/mL	> 8 µg/mL	0.0689 µM	> 8 µg/mL	
C[C@@H](O)[C@H]1C(=O)N2C(C(=O)O)=C(SCCNC=N)C[C@H]12 [IMIPENEM ANHYDROUS]	0.01 µg/mL (≈ 0.0334 µM)	0.0334 µM	0.01 µg/mL (≈ 0.0334 µM)	0.334 µM	0.5 µg/mL (≈ 1.67 µM)	0.5 µg/mL (≈ 1.67 µM)	2 µg/mL (≈ 6.68 µM)	8 µg/mL (≈ 26.7 µM)	0.5 µg/mL (≈ 1.67 µM)	0.5 µg/mL (≈ 1.67 µM)	0.334 µM	0.1 µg/mL (≈ 0.334 µM)	1.67 µM

Reference: ChEMBL document CHEMBL1157359, “Binding of ceftobiprole and comparators to the penicillin-binding proteins of Escherichia coli, Pseudomonas aeruginosa, Staphylococcus aureus, and Streptococcus pneumoniae” (Antimicrob Agents Chemother, 2007)
